Measured values of several laboratories.
Compare with care: the assays were run in different laboratories.
PTGS1: Prostaglandin G/H synthase 1 (PTGS1, Ovis aries, UniProt P05979)
Organic anion transporter 3: Organic anion transporter 3 (Mus musculus, UniProt O88909)

COc1cc(C(=O)OCCCN2CCCN(CCCOC(=O)c3cc(OC)c(OC)c(OC)c3)CC2)cc(OC)c1OC  IC50 (Equilibrative nucleoside transporter 2 (Homo sapiens, UniProt Q14542); transporter uptake; inhibitor; radiometric; oocytes): 256 µM
COc1ccc(-c2csc(=NN=Cc3c(C)ccc(C(C)C)c3O)n2-c2ccccc2Cl)cc1  IC50 (PTGS1; enzyme activity; inhibitor; absorbance): 9.87 µM
Cn1c(=O)c2c(ncn2C)n(C)c1=O  IC50 (Organic anion transporter 3; transporter uptake; inhibitor; radiometric; oocytes): 7.5 µM
CC(=O)N[C@H]1C(O)O[C@H](CO)[C@@H](O[C@@H]2O[C@H](CO)[C@H](O)[C@H](O)[C@H]2O)[C@@H]1O (stereo partly shown)  Kd (Galectin-7 (LGALS7, Homo sapiens, UniProt P47929); binding; ITC): 225 µM
Nc1ncnc2c1ncn2[C@@H]1O[C@H](CO)[C@@H](O)[C@H]1O  IC50 (Organic anion transporter 3; transporter uptake; inhibitor; radiometric; oocytes): 930 µM
N=c1c[n+](N2CCOCC2)[n-]o1  IC50 (NAD-dependent protein deacetylase sirtuin-3, mitochondrial (SIRT3, Homo sapiens, UniProt Q9NTG7); enzyme activity; inhibitor): 35 µM
COc1ccc(-n2c(-c3ccccc3)csc2=NN=Cc2c(C)ccc(C(C)C)c2O)cc1  IC50 (PTGS1; enzyme activity; inhibitor; absorbance): 14.3 µM
CCCC(=O)NCCCN1CCc2c([nH]c3ccc(Cl)cc23)C1  IC50 (Sodium-dependent serotonin transporter (SLC6A4, Homo sapiens, UniProt P31645); transporter uptake; inhibitor): 96.2 µM
O=c1cc(-c2ccc(O)cc2)oc2c([C@@H]3OC[C@H](O)[C@H](O)[C@H]3O)c(O)c([C@@H]3O[C@H](CO)[C@@H](O)[C@H](O)[C@H]3O)c(O)c12  Kd (Calcium/calmodulin-dependent protein kinase type II subunit delta (CAMK2D, Homo sapiens, UniProt Q13557); binding; SPR): 140 µM
CC1(CN)CCN(c2cnc3c(Sc4ccncc4Cl)n[nH]c3n2)CC1  IC50 (Tyrosine-protein phosphatase non-receptor type 11 (PTPN11, Homo sapiens, UniProt Q06124); enzyme activity; inhibitor): > 100 µM
